{"data": "Measured values from different studies", "action": "inhibitor", "KCNH2": "Voltage-gated inwardly rectifying potassium channel KCNH2 (KCNH2, Homo sapiens, UniProt Q12809)", "HDAC6": "Protein deacetylase HDAC6 (HDAC6, Homo sapiens, UniProt Q9UBN7)", "Dihydroorotate dehydrogenase, mitochondrial, putative": "Dihydroorotate dehydrogenase, mitochondrial, putative (Plasmodium vivax, UniProt A5K1N1)", "note": "Protocols differ between the studies behind these lines."}
{"Compound": "CN(C)C(=O)CN1CCN(c2cnc3c(cc(C(=O)NCc4ccc(Cl)cc4)c(=O)n3CC(=O)N3CC(C)(F)C3)n2)C1=O", "target": "KCNH2", "assay": "ion current, patch clamp", "IC50": "> 40000 nM"}
{"Compound": "COc1ccc2c(C(=S)N(C)CC(=O)O)cccc2c1C(F)(F)F", "target": "Aldo-keto reductase family 1 member B10 (AKR1B10, Homo sapiens, UniProt O60218)", "assay": "enzyme activity", "IC50": "57 nM"}
{"Compound": "O=C(NO)c1cccc(OS(=O)(=O)Oc2ccc(-c3cccc(C(F)(F)F)c3)cc2)c1", "target": "HDAC6", "assay": "enzyme activity, fluorescence", "IC50": "3100 nM"}
{"Compound": "CC1(F)CN(C(=O)Cn2c(=O)c(C(=O)NCc3ccc(Cl)cc3)cc3nc(N4CCOC4=O)cnc32)C1", "target": "KCNH2", "assay": "ion current, patch clamp", "IC50": "5620 nM"}
{"Compound": "COc1cc2c(cc1OC)CC(=O)N(CCCN(C)C[C@H]1Cc3cc(OC)c(OC)cc31)CC2", "target": "Potassium/sodium hyperpolarization-activated cyclic nucleotide-gated channel 1 (Homo sapiens, UniProt O60741)", "assay": "ion current", "IC50": "5400 nM"}
{"Compound": "CC(C)c1cccc(OS(=O)(=O)Oc2cc(F)cc(C(=O)NO)c2)c1", "target": "HDAC6", "assay": "enzyme activity, fluorescence", "IC50": "832 nM"}
{"Compound": "CNCCN1CCN(c2cnc3c(cc(C(=O)NCc4ccc(Cl)cc4)c(=O)n3CC(=O)N3CC(C)(F)C3)n2)C1=O", "target": "KCNH2", "assay": "ion current, patch clamp", "IC50": "> 40000 nM"}
{"Compound": "CCn1cnc2c([C@@](O)(CC)c3ccc(C(F)(F)F)nc3)n(C)nc2c1=O", "target": "Dihydroorotate dehydrogenase, mitochondrial, putative", "assay": "enzyme activity, absorbance", "IC50": "26 nM"}
{"Compound": "Cc1cc(OS(=O)(=O)Oc2ccccc2)cc(C(=O)NO)c1", "target": "HDAC6", "assay": "enzyme activity, fluorescence", "IC50": "3830 nM"}
{"Compound": "CCn1ncc2c([C@](O)(c3ccc(C(F)(F)F)c(Cl)c3)C3CC3)n(C)nc2c1=O", "target": "Dihydroorotate dehydrogenase, mitochondrial, putative", "assay": "enzyme activity, absorbance", "IC50": "5 nM"}
{"Compound": "O=c1oc(-c2cccnc2)nc2ccccc12", "target": "Prothrombin (F2, Homo sapiens, UniProt P00734)", "assay": "enzyme activity, absorbance", "conditions": "pH 7.4", "IC50": "~970 nM"}
{"Compound": "CN(C)C(=O)c1cc2cnc(Nc3ccc(N4CCNCC4)cn3)nc2n1C1CCCC1", "target": "3',5'-cyclic-AMP phosphodiesterase 4D (PDE4D, Homo sapiens, UniProt Q08499)", "assay": "enzyme activity, TR-FRET", "IC50": "> 10000 nM"}
{"Compound": "O=C(NO)c1cccc(OS(=O)(=O)Oc2ccc3ccccc3c2)c1", "target": "HDAC6", "assay": "enzyme activity, fluorescence", "IC50": "91 nM"}
{"Compound": "Cn1nc2c(=O)n(C3CC3)ccc2c1[C@](O)(c1cnc(C(F)(F)F)c(Cl)c1)C(F)(F)F", "target": "Dihydroorotate dehydrogenase, mitochondrial, putative", "assay": "enzyme activity, absorbance", "IC50": "19 nM"}
{"Compound": "Cc1cc(OS(=O)(=O)Oc2ccc(-n3ccnc3)cc2)cc(C(=O)NO)c1", "target": "HDAC6", "assay": "enzyme activity, fluorescence", "IC50": "4750 nM"}
{"Compound": "Cn1nc2c(=O)n(C3CC3)ncc2c1[C@](N)(c1ccc(C(F)(F)F)c(Cl)c1)C1CC1", "target": "Dihydroorotate dehydrogenase, mitochondrial, putative", "assay": "enzyme activity, absorbance", "IC50": "6.7 nM"}
{"Compound": "O=C(NO)c1cncc(OS(=O)(=O)Oc2ccc(C(F)(F)F)cc2)c1", "target": "HDAC6", "assay": "enzyme activity, fluorescence", "IC50": "147 nM"}
{"Compound": "CC[C@@](N)(c1cnc(C(F)(F)F)c(Cl)c1)c1c2ncn(C3CC3)c(=O)c2nn1C", "target": "Dihydroorotate dehydrogenase, mitochondrial, putative", "assay": "enzyme activity, absorbance", "IC50": "40 nM"}
{"Compound": "C=CS(=O)(=O)c1ccc(Nc2nc(OCC3CCCCC3)c3nc[nH]c3n2)cc1", "target": "KCNH2", "assay": "ion current, patch clamp", "test system": "HEK293", "IC50": "5940 nM"}
